Series [1] deals with T1, 5-hydroxytryptamine receptor 1A (Homo sapiens, UniProt P08908).
T1 sequence (P08908 whole entry): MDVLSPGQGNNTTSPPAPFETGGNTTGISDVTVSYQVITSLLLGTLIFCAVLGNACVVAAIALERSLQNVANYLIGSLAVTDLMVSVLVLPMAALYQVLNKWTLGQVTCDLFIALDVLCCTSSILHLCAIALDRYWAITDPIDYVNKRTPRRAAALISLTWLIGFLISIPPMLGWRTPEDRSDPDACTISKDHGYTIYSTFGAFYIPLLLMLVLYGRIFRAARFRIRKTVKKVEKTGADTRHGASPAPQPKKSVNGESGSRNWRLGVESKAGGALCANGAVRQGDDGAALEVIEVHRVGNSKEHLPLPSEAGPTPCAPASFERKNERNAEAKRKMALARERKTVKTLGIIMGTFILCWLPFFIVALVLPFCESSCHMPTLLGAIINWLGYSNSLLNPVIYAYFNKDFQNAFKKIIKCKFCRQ
The series is described as follows: Displacement of [3H]-8-OH-DPAT from human 5HT1AR expressed in HEK293 cell membranes after 1 hr by Microbeta scintillation counting method.

The subject of series [2] is Mus musculus. The series is described as follows: Antidepressant like activity in Swiss albino mouse assessed as immobility time at 10 mg/kg, ip administered 60 mins prior to test and measured last 4 mins of 6 mins test by forced swimming test (reference value: 159.78 to 183.56 secs). Type of series: functional.
For series [3], the system named is Mus musculus. The series is described as follows: Anxiolytic-like activity in Swiss albino mouse assessed as number of punished crossings at 5 mg/kg, ip administered 60 mins prior to test and measured post 3 secs of electric shock by four-plate test (reference value: 3.8 to 4 /min). The format is functional.
Series [4] relates to Mus musculus. The series is described as follows: Anxiolytic-like activity in Swiss albino mouse assessed as number of punished crossings at 10 mg/kg, ip administered 60 mins prior to test and measured post 3 secs of electric shock by four-plate test (reference value: 3.8 to 4 /min). The format is functional.
For series [5], the target named is Beta-1 adrenergic receptor (Rattus norvegicus, UniProt P18090). The series is described as follows: Displacement of [3H]-CGP-12177 from beta1-adrenergic receptor in rat brain cortex after 1 hr by Microbeta scintillation counting method.
Series [6] concerns Mus musculus. Nature of the series: Anxiolytic-like activity in Swiss albino mouse assessed as number of punished crossings at 20 mg/kg, ip administered 60 mins prior to test and measured post 3 secs of electric shock by four-plate test (reference value: 3.8 to 4 /min). The format is functional.
Series [7] deals with Mus musculus. The series is described as follows: Antidepressant like activity in Swiss albino mouse assessed as immobility time at 5 mg/kg, ip administered 60 mins prior to test and measured last 4 mins of 6 mins test by forced swimming test (reference value: 159.78 to 183.56 secs). Type of series: functional.
Series [8] relates to Mus musculus. Nature of the series: Antidepressant like activity in Swiss albino mouse assessed as immobility time at 20 mg/kg, ip administered 60 mins prior to test and measured last 4 mins of 6 mins test by forced swimming test (reference value: 159.78 to 183.56 secs). The format is functional.
For series [9], the system named is Mus musculus. Nature of the series: Antidepressant like activity in Swiss albino mouse assessed as decrease in immobility time at 10 mg/kg, ip administered 60 mins prior to test and measured last 4 mins of 6 mins test by forced swimming test relative to control. The format is functional. The arrangement: scale not given: the % may be the effect or the level left.

In series [10] the test system is Mus musculus. The series is described as follows: Effect on spontaneous locomotor activity in Swiss albino mouse at 10 mg/kg, ip administered 60 mins prior to test and measured for 3 to 6 mins. The format is ADME, organism-based. Conditions: in vivo. Summed up:
(§1)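 Male Swiss Albino mice given compound or vehicle (1% Tween 80, 10 ml/kg) i.p. 60 min before test. Each mouse placed alone in a cage for 30 min habituation. Ambulation (photobeam channel crossings) then recorded over a 3–6 min session. Means ± SEM.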

For another series, the species on record is Homo sapiens. Nature of the series: Selectivity ratio of Ki for human D2L receptor expressed in HEK293 cell membranes to Ki for human 5HT7BR expressed in HEK293 cell membranes. The format is cell-based. The method in brief:
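Membranes from HEK293 cells stably expressing human 5-HT1A, 5-HT7b or D2L receptors. Buffers all 50 mM Tris HCl with 4 mM MgCl2 and 0.1% ascorbate. 5-HT1A: 0.1 mM EDTA, 10 µM pargyline, 2.5 nM [3H]-8-OH-DPAT, room temperature. 5-HT7b: 10 µM pargyline, 0.8 nM [3H]-5-CT, 37°C. D2L: EDTA, NaCl, KCl, CaCl2, 2.5 nM [3H]-raclopride, 37°C. Incubation 1 h; nonspecific binding 10 µM 5-HT (haloperidol for D2L). Seven concentrations (10^-10–10^-4 M) in triplicate; filtration; Ki by Cheng-Prusoff; at least two experiments.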

Series [11] relates to Mus musculus. Nature of the series: Effect on spontaneous locomotor activity in Swiss albino mouse at 20 mg/kg, ip administered 60 mins prior to test and measured for 3 to 6 mins. Conditions: in vivo. The format is ADME, organism-based. The method in brief:
as §1

For series [12], the system named is Mus musculus. The series is described as follows: Anxiolytic-like activity in Swiss albino mouse assessed as number of punished crossings at 40 mg/kg, ip administered 60 mins prior to test and measured post 3 secs of electric shock by four-plate test (reference value: 3.8 to 4 /min). Type of series: functional.

Beta-1 adrenergic receptor, sequence (P18090 whole entry): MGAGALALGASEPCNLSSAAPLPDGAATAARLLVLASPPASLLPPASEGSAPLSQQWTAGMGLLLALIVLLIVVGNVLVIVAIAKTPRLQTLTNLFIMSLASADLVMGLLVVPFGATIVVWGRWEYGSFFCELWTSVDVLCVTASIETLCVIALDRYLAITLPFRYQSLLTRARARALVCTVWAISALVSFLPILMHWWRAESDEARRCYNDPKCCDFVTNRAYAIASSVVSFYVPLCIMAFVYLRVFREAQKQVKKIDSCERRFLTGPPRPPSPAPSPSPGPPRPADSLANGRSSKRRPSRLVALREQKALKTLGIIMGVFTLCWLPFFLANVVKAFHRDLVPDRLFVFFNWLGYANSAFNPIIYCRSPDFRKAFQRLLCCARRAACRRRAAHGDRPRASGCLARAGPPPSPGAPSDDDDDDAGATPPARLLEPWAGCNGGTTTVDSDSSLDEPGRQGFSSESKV

As for `COc1ccccc1N1CCN(CC(O)CN2C(=O)NC(C)(c3ccc(Br)cc3)C2=O)CC1.Cl` (racemic), the Ki was 85 nM in series [1] and over 10 µM in series [5]. The Time with Mus musculus [2] came out at 179.44 s; in the series with Mus musculus [7] it was 184.22 s; in the series on Mus musculus [8], 91.13 s. For the same compound, the Activity in the series with Mus musculus [3] is 3.1 min⁻¹; with Mus musculus [4] it was 3.1 min⁻¹; in the series on Mus musculus [6], 2.2 min⁻¹; in the series with Mus musculus [9] it was 50%; in the series with Mus musculus [10] it was “Non-Toxic”.

As to `CC1(c2ccc(Cl)cc2)NC(=O)N(CC(O)CN2CCN(c3ccccc3C#N)CC2)C1=O.Cl` (racemic), in the series filed under Homo sapiens, the Ratio Ki was in the range of 140 to 190. In addition, the Ki in [1] is 305 nM; in [5], over 10 µM.

Consider `CC1(c2ccc(Br)cc2)NC(=O)N(CC(O)CN2CCN(c3ccccc3C#N)CC2)C1=O.Cl` (racemic), for which the Ki in [1] was 140 nM; in series [5] it was over 10 µM. Moreover, the figures for the Time in the series with Mus musculus [2], with Mus musculus [7] and in the series on Mus musculus [8] were 136.63 s, 156.33 s and 55.33 s, respectively. Further, the Activity entry in the series with Mus musculus [11] is “Non-Toxic”; in the series with Mus musculus [12], 4.3 min⁻¹; in the series with Mus musculus [4], 3.9 min⁻¹; in the series with Mus musculus [6], 3.7 min⁻¹.

The Ki is the equilibrium dissociation constant of an inhibitor or competing ligand from its target.

The values above are taken from ChEMBL document CHEMBL4145534, “Computer-aided insights into receptor-ligand interaction for novel 5-arylhydantoin derivatives as serotonin 5-HT7 receptor agents with antidepressant activity” (Eur J Med Chem, 2018).
